Mdm2-MdmX inh = human Mdm2/MdmX binding inhibition. inhibition, % at 8 µM. O15151+Q00987. 330,000 compounds, 3% hits. SaOS-2 split-luciferase Mdm2/MdmX complementation, luminescence. AID 485346;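 active = inhibition of at least 50% at 8 µM in the primary screen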
VIM-2 inhibitor = blocks Pseudomonas aeruginosa VIM-2 metallo-beta-lactamase | purified VIM-2, nitrocefin hydrolysis, epi-absorbance fluorescence | inhibition, % at 5.6 µM | 290,000 compounds, 0.89% hits | AID 1527;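 active = inhibition above the mean of all tested compounds plus 3 SD, cutoff set per screening run, cut at about 7.5% in these data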;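 note: red hydrolysis product quenches plate fluorescence so inhibitors raise well fluorescence; 0% = enzyme with DMSO and 100% = DMSO without enzyme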
IMP-1 inh-1 = blocks Pseudomonas aeruginosa IMP-1 metallo-beta-lactamase; purified IMP-1, nitrocefin hydrolysis, epi-absorbance fluorescence; inhibition, % at 5.6 µM; 290,000 compounds, 0.45% hits; AID 1556;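 active = inhibition above the mean plus 3 SD of all compounds in the same screening run, cut at about 4.5% in these data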;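 note: 0% = IMP-1 with DMSO and 100% = DMSO wells lacking enzyme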
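Material – recombinant IMP-1 enzyme, purified · Amount – IMP-1 0.2 nM before substrate addition · Medium – HEPES buffer pH 7.1 with ZnSO4 and Brij 35 · Timing – 25 °C, 15 min preincubation, 25 min reaction · Measured by – plate fluorescence quenching by hydrolysis product, ex 480/em 530 nm · Read-out – percent enzyme inhibition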
aSyn UTR inh = 5' untranslated region of α-synuclein, MLPCN primary screen; alpha-synuclein 5'UTR reporter, inhibitor activity; inhibition, % (tested at 7.5 µM); 300,000 compounds, 0.82% hits; in the data active = inhibition above about 60%;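 note: H4 neuroglioblastoma cells stably carrying SNCA 5'UTR luciferase fusion; 0% = DMSO wells and 100% = positive control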
697 NFkB inh = inhibitors of the PMA/ionomycin-induced NF-kB reporter in 697 B cells | 697 B-cell NF-kB luciferase reporter, 16 h | inhibition, % at 4 µM | 330,000 compounds, 0.33% hits | AID 435022; in the data active = inhibition above about 35%
Jurkat NFkB inh = lowers PMA/ionomycin-induced NF-kB signal in Jurkat cells. PMA/ionomycin-induced NF-kB luciferase reporter, luminescence. inhibition, % at 4 µM. 330,000 compounds, 0.53% hits. AID 435003; in the data active = inhibition above about 50%
IMP-1 inh-2 = blocks IMP-1 metallo-beta-lactamase in VIM-2 selectivity screen | shares compounds with VIM-2 inhibitor | purified IMP-1, nitrocefin hydrolysis, epi-absorbance fluorescence | inhibition, % at 5.6 µM | 1,300 tested, under 10 active; call rule not given here;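 note: 0% = enzyme with vehicle and 100% = vehicle without enzyme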
VIM-2 FRET inh = VIM-2 FRET inhibition, artifact counter-screen. shares compounds with VIM-2 inhibitor. purified VIM-2, CCF2 FRET substrate hydrolysis. inhibition, % at 5.6 µM. 1,300 compounds, 23% hits;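 active = inhibition above the mean of all tested compounds plus 3 SD, cut at about 19% in these data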;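 note: 0% = VIM-2 plus DMSO and 100% = no enzyme wells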
TEM-1 counter = blocks E. coli TEM-1 beta-lactamase in VIM-2 selectivity screen; Purified TEM-1, nitrocefin hydrolysis, epi-absorbance fluorescence; AID 1866; 1,300 compounds, 3% hits; inhibition, % at 5.6 µM; shares compounds with VIM-2 inhibitor;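 active = inhibition above that campaign's mean inhibition plus 3 SD, cut at about 0.46% in these data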;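 note: 0% = TEM-1 with DMSO and 100% = TEM-1 with 100 µM potassium clavulanate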
Target sequence (P62593 whole entry, looked up): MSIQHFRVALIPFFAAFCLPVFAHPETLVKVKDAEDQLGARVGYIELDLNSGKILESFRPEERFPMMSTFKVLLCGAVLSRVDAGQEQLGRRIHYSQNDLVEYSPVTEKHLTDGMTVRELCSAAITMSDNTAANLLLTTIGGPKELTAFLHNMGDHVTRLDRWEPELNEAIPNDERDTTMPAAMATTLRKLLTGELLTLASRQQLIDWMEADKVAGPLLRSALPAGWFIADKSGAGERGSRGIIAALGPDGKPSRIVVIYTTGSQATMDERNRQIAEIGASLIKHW
VIM-2 inh conf = confirmation of P. aeruginosa VIM-2 metallo-beta-lactamase inhibitors. shares compounds with VIM-2 inhibitor. purified VIM-2, nitrocefin hydrolysis, epi-absorbance. inhibition, % at 5.6 µM. 1,300 compounds, 96% hits. AID 2187;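 active = inhibition of the VIM-2 beta-lactamase enzyme above about 11% from the earlier first-round screen, limit read from the data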;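 note: 0% = VIM-2 with DMSO and 100% = buffer wells without enzyme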
* marks the source's active call; other numbers are inactive results; / = no result shown. Compounds with a hit are over-represented: about 4.7% of the library has one in this group of screens.

SMILES	Mdm2-MdmX inh	VIM-2 inhibitor	IMP-1 inh-1	aSyn UTR inh	697 NFkB inh	Jurkat NFkB inh	IMP-1 inh-2	VIM-2 FRET inh	TEM-1 counter	VIM-2 inh conf
Cc1cc(=O)oc2cc(OCC(=O)NC3CC(C)(C)NC(C)(C)C3)c(Cl)cc12	-2.2	0.6	-0.5	-10.8	0.3	-16.0	/	/	/	/
CSC1=N/C(=C/c2ccc(-n3cncn3)cc2)C(=O)N1	-0.6	14.1*	0.8	5.5	12.3	7.4	-2.9	-2.0	-9.0	54.9*
COc1ccc(/C=C2\SC(=S)N(CCCC(=O)N3CCN(C)CC3)C2=O)cc1	25.7	15.5*	-0.1	-17.7	5.4	-5.4	-2.1	0.3	-6.8	26.6*
COc1ccc(-c2nn3c(-c4ccco4)nnc3s2)cc1OC	28.4	53.8*	0.0	19.7	18.1	2.4	-3.7	-8.9	-11.8	56.1*
CN1C(C(=O)Nc2cccc(O)c2)=CC(c2ccco2)=NS1(=O)=O	-0.6	0.1	-4.7	-8.5	-5.3	-0.9	/	/	/	/
CCOC(=O)c1c(NC(=O)Cc2ccccc2)sc2c1CC(C)(C)NC2(C)C	36.2	-1.0	-2.6	-33.6	-5.8	6.8	/	/	/	/
Cc1c(C)c2ccc(OC(C)C(=O)NCCCn3ccnc3)c(C)c2oc1=O (stereo unspecified)	3.7	44.6*	0.0	1.5	-12.5	-2.3	-2.4	-4.2	-10.9	53.7*
CC(Oc1ccc2c3c(c(=O)oc2c1)CCCC3)C(=O)NCc1ccncc1 (stereo unspecified)	3.8	25.3*	0.8	8.8	11.1	3.8	-2.2	-1.1	-4.2	37.6*
CCN(CC)CCCNc1nc(SC)nc2sc3c(c12)CCN(C)C3	/	13.1*	-1.4	3.2	/	/	-3.0	-1.6	-5.3	20.6*
O=C(C[C@H]1C[C@H](C(=O)N2CCCCC2)[C@@]2(CCc3ccccc3)c3[nH]c4ccc(Cl)cc4c3CCN2C1=O)NCCc1ccccn1	25.8	/	/	/	12.5	/	/	/	/	/
Brc1ccc(-c2ccc(CNCc3ccccn3)o2)cc1	-17.4	38.8*	-0.4	-36.5	-7.9	-18.7	-3.5	-15.2	-6.1	50.5*
CN1CCN(C(=O)CCc2nc3ccccc3c(=O)[nH]2)CC1	-1.7	21.3*	-1.4	7.8	1.7	1.2	-3.4	0.1	-5.7	42.0*
CCOC(=O)c1c(C)[nH]c(C(=O)OCC(=O)NCc2ccccc2)c1C	-21.8	/	/	/	5.1	-4.4	/	/	/	/
O=C(CSc1nnnn1C1CCCCC1)Nc1ccccc1F	26.6	-1.4	-2.3	4.4	11.7	7.9	/	/	/	/
CC(Oc1ccc2c3c(c(=O)oc2c1)CCCC3)C(=O)NCC(O)c1ccccc1 (stereo unspecified)	12.6	4.7	-1.3	5.6	0.7	9.5	/	/	/	/
Cc1ccc(-c2nn(C)c(=O)c3ccccc23)cc1S(=O)(=O)NCCN(C)C	27.9	36.6*	-2.6	-14.0	-13.7	-27.1	-3.5	-0.7	-5.6	50.5*
Cc1ccc2oc(=O)c3cc(C(=O)N4CCN(C)CC4)sc3c2c1	5.9	12.7*	-1.1	-11.8	8.3	-2.0	-3.8	3.9	-9.4	19.9*
CC(=O)Nc1ccc(S(=O)(=O)N(C)S(=O)(=O)c2ccc(F)cc2)cc1	-5.4	-2.5	-1.7	5.0	13.2	14.5	/	/	/	/
Cc1cccn2c(=O)c3cc(C(=O)NCc4ccco4)c(=N)n(C(C)C)c3nc12	-28.1	12.5*	-6.1	2.9	-12.3	3.8	-4.1	-30.0	-4.8	27.0*
O=C(NCc1ccccc1)C(c1ccccc1)N(C(=O)c1csnn1)C1CCCC1 (stereo unspecified)	5.6	2.5	-0.5	-15.3	-4.6	3.3	/	/	/	/
COc1ccc(-c2nn(C)c3sc(C(=O)NCCN(C)C)cc23)cc1OC	-1.5	16.8*	-3.0	-29.2	-2.1	-24.6	-2.7	-1.8	-6.1	29.8*
C/C(=N\NC(=S)NC(C)C)c1ccc(-n2ccnc2)cc1	4.6	77.3*	-1.5	2.7	-51.4	-41.5	-1.7	-11.5	-7.4	86.4*
N#C/C(=C(/O)CCl)c1nc2ccccc2[nH]1	40.2	49.7*	0.3	-8.4	-13.5	5.8	-2.7	-12.2	-6.8	35.8*
Cn1cc(/C=C(\C#N)C(=O)Nc2ncc(Cc3cccc(Cl)c3)s2)c2ccccc21	27.6	-0.7	1.8	5.2	14.3	-3.7	/	/	/	/
O=C(CN1C(=O)NC2(CCCC2)C1=O)Nc1cc(S(=O)(=O)N2CCCCC2)ccc1Cl	6.0	/	/	/	0.9	-0.9	/	/	/	/
SMILES	Mdm2-MdmX inh	VIM-2 inhibitor	IMP-1 inh-1	aSyn UTR inh	697 NFkB inh	Jurkat NFkB inh	IMP-1 inh-2	VIM-2 FRET inh	TEM-1 counter	VIM-2 inh conf
Cc1onc(-c2c(F)cccc2Cl)c1C(=O)N1CCCCC1	-35.5	-0.7	-1.5	-11.4	14.6	-1.0	/	/	/	/
Clc1cccc(-c2ccc(/C=N/n3cnnc3)o2)c1	20.0	18.7*	0.6	38.5	-0.2	-10.0	-0.9	-3.2	1.9*	33.3*
CN1CCN(CC(=O)Nc2cc(N(C)C)nc3ccccc23)CC1	4.8	18.6*	-2.7	-20.6	-13.4	-15.4	-2.8	-2.3	-1.6	38.2*
COC(=O)C(Cc1cncn1COCc1ccccc1)NC(=O)OC(C)(C)C (stereo unspecified)	3.9	-1.7	-4.3	-6.2	4.7	-1.3	/	/	/	/
O=C1c2ccccc2-c2nc3ccccc3cc21	-114.8	12.3*	-4.1	-114.2	-112.3	-130.4	-3.9	0.4	-11.2	17.4*
CCC(C)NC(=O)CSc1nnc(-c2c[nH]c3ccccc23)o1 (stereo unspecified)	-1.0	-2.7	-2.9	-11.1	1.8	-1.1	/	/	/	/
Cc1ccc(NC(=S)N/N=C2\CC(C)(C)Oc3ccc(O)cc32)cc1	28.0	-0.6	-0.4	35.3	9.0	-6.0	/	/	/	/
C=C(C)Cn1c(-c2cccs2)n[nH]c1=S	8.6	48.4*	-1.2	12.7	19.7	2.2	-4.3	70.9*	-9.1	52.9*
CCCCCCOc1ccc(N2C(=O)CC(SCCN)C2=O)cc1 (stereo unspecified)	-10.6	15.1*	-3.8	-22.1	-23.4	1.5	-2.5	5.5	-6.0	5.2
CCN1CCN(c2nn3c(=O)c4ccccc4nc3c3ccccc23)CC1	20.4	18.2*	-2.0	-42.5	-5.7	-17.1	-2.1	4.5	-1.6	30.1*
CCc1nc(SCC(=O)NCCc2ccc(OC)c(OC)c2)c2c(=O)n(C)c(=O)n(C)c2n1	2.1	/	/	-7.1	5.4	-1.9	/	/	/	/
CN1CCN(c2ccc(NC(=O)COc3ccccc3[N+](=O)[O-])cc2)CC1	-12.3	44.6*	-1.3	-48.3	-11.6	-4.6	-2.8	-1.1	-7.1	65.6*

Assay outcomes as filed in PubChem.
